According to ChEMBL document CHEMBL3046803, “Synthesis and insecticidal activities of novel anthranilic diamides containing acylthiourea and acylurea” (2012):
Values after ≈ are worked out from the molar mass of the structure shown. Active and inactive are the calls of the source. No cut-off for these calls is given here.

Experiments:
Mythimna separata [1] = experiment: Insecticidal activity against Mythimna separata (Oriental armyworm) fourth-instar larvae infected Zea mays leaves assessed as larvicidal activity at 200 mg/L measured 2 days post dose; type: functional
How it was run: (§1)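 Foliar application test: individual corn (Tangyu 10) leaves were placed on moistened filter paper in Petri dishes.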

Plutella xylostella [2] = experiment: Insecticidal activity against Plutella xylostella (diamondback moth) s-instar larvae infected in fresh cabbage leaves assessed as larvicidal activity at 0.1 mg/L measured 2 days post dose; type: functional
How it was run: (§2)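 Leaf-dip (spray) test: a 200 mg/L stock in DMF was diluted with distilled water. Cabbage leaf disks (6 × 2 cm) were sprayed for 3 s, dried, and placed individually in glass tubes. Each disk received 30 second-instar larvae. Mortality was scored at 2 days; triplicate.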

Mythimna separata [3] = experiment: Insecticidal activity against Mythimna separata (Oriental armyworm) fourth-instar larvae infected Zea mays leaves assessed as larvicidal activity at 5 mg/L measured 2 days post dose; type: functional; how it was run: as §1
Mythimna separata [4] = experiment: Insecticidal activity against Mythimna separata (Oriental armyworm) fourth-instar larvae infected Zea mays leaves assessed as larvicidal activity at 100 mg/L measured 2 days post dose; type: functional; how it was run: as §1
Mythimna separata [5] = experiment: Insecticidal activity against Mythimna separata (Oriental armyworm) fourth-instar larvae infected Zea mays leaves assessed as larvicidal activity at 10 mg/L measured 2 days post dose; type: functional; how it was run: as §1
Plutella xylostella [6] = experiment: Insecticidal activity against Plutella xylostella (diamondback moth) s-instar larvae infected in fresh cabbage leaves assessed as larvicidal activity at 1 mg/L measured 2 days post dose; type: functional; how it was run: as §2
Plutella xylostella [7] = experiment: Insecticidal activity against Plutella xylostella (diamondback moth) s-instar larvae infected in fresh cabbage leaves assessed as larvicidal activity at 0.01 mg/L measured 2 days post dose; type: functional; how it was run: as §2
Mythimna separata [8] = experiment: Insecticidal activity against Mythimna separata (Oriental armyworm) fourth-instar larvae infected Zea mays leaves assessed as larvicidal activity at 20 mg/L measured 2 days post dose; type: functional; how it was run: as §1
Plutella xylostella [9] = experiment: Insecticidal activity against Plutella xylostella (diamondback moth) s-instar larvae infected in fresh cabbage leaves assessed as larvicidal activity at 0.001 mg/L measured 2 days post dose; type: functional; how it was run: as §2
Plutella xylostella [10] = experiment: Insecticidal activity against Plutella xylostella (diamondback moth) s-instar larvae infected in fresh cabbage leaves assessed as larvicidal activity at 20 mg/L measured 2 days post dose; type: functional; how it was run: as §2
Mythimna separata [11] = experiment: Insecticidal activity against Mythimna separata (Oriental armyworm) fourth-instar larvae infected Zea mays leaves assessed as larvicidal activity at 50 mg/L measured 2 days post dose; type: functional; how it was run: as §1
Culex pipiens pallens [12] = experiment: Insecticidal activity against Culex pipiens pallens (mosquito) fourth-instar larvae assessed as larvicidal activity at 2 mg/L measured 3 days post dose; type: functional
How it was run: (§3)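 Mosquito larvicidal test: compounds were dissolved in acetone and diluted with distilled water to the test concentrations.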

Culex pipiens pallens [13] = experiment: Insecticidal activity against Culex pipiens pallens (mosquito) fourth-instar larvae assessed as larvicidal activity at 1 mg/L measured 3 days post dose; type: functional; how it was run: as §3
Culex pipiens pallens [14] = experiment: Insecticidal activity against Culex pipiens pallens (mosquito) fourth-instar larvae assessed as larvicidal activity at 0.5 mg/L measured 3 days post dose; type: functional; how it was run: as §3
Plutella xylostella [15] = experiment: Insecticidal activity against Plutella xylostella (diamondback moth) s-instar larvae infected in fresh cabbage leaves assessed as larvicidal activity measured 2 days post dose; type: functional; details: 48 h; how it was run: as §2
[16] = target: Voltage-dependent L-type calcium channel, putative (Pediculus humanus subsp. corporis) (UniProt E0VY79); experiment: Inhibition of voltage-dependent L-type calcium channel in Spodoptera exigua neurons assessed as peak intracellular calcium level at 1000 mg/L measured 10 min post dose by calcium-imaging technique relative to initial untreated control; type: cell-based; set-up: scale not given: the % may be the effect or the level left
How it was run: (§4)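 S. exigua neurons were rinsed in physiological saline (pH 6.9). They were dye-loaded in the dark at 28 °C, either with 10 μM fluo-3-AM for 45 min in standard saline or with 5 μM fluo-5N for 5 h in EGTA Ca-free saline, then rinsed twice. [Ca²⁺]i was imaged on an inverted fluorescence microscope (40× oil, 488/530 nm) over 10 min. F/F₀ is relative to resting baseline; ≥6 repeats; mean ± SD.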

[17] = target: Voltage-dependent L-type calcium channel, putative (Pediculus humanus subsp. corporis) (UniProt E0VY79); experiment: Inhibition of voltage-dependent L-type calcium channel in Spodoptera exigua neurons assessed as change in […] calcium level at 1000 mg/L measured 10 min post dose by calcium-imaging technique; how it was run: as §4
[18] = target: Voltage-dependent L-type calcium channel, putative (Pediculus humanus subsp. corporis) (UniProt E0VY79); experiment: Inhibition of voltage-dependent L-type calcium channel in Spodoptera exigua neurons assessed as increase in intracellular calcium level at 1000 mg/L measured 10 min post dose by calcium-imaging technique; type: cell-based; how it was run: as §4

Chain of Voltage-dependent L-type calcium channel, putative (Pediculus humanus subsp. corporis) (E0VY79 as listed by the source): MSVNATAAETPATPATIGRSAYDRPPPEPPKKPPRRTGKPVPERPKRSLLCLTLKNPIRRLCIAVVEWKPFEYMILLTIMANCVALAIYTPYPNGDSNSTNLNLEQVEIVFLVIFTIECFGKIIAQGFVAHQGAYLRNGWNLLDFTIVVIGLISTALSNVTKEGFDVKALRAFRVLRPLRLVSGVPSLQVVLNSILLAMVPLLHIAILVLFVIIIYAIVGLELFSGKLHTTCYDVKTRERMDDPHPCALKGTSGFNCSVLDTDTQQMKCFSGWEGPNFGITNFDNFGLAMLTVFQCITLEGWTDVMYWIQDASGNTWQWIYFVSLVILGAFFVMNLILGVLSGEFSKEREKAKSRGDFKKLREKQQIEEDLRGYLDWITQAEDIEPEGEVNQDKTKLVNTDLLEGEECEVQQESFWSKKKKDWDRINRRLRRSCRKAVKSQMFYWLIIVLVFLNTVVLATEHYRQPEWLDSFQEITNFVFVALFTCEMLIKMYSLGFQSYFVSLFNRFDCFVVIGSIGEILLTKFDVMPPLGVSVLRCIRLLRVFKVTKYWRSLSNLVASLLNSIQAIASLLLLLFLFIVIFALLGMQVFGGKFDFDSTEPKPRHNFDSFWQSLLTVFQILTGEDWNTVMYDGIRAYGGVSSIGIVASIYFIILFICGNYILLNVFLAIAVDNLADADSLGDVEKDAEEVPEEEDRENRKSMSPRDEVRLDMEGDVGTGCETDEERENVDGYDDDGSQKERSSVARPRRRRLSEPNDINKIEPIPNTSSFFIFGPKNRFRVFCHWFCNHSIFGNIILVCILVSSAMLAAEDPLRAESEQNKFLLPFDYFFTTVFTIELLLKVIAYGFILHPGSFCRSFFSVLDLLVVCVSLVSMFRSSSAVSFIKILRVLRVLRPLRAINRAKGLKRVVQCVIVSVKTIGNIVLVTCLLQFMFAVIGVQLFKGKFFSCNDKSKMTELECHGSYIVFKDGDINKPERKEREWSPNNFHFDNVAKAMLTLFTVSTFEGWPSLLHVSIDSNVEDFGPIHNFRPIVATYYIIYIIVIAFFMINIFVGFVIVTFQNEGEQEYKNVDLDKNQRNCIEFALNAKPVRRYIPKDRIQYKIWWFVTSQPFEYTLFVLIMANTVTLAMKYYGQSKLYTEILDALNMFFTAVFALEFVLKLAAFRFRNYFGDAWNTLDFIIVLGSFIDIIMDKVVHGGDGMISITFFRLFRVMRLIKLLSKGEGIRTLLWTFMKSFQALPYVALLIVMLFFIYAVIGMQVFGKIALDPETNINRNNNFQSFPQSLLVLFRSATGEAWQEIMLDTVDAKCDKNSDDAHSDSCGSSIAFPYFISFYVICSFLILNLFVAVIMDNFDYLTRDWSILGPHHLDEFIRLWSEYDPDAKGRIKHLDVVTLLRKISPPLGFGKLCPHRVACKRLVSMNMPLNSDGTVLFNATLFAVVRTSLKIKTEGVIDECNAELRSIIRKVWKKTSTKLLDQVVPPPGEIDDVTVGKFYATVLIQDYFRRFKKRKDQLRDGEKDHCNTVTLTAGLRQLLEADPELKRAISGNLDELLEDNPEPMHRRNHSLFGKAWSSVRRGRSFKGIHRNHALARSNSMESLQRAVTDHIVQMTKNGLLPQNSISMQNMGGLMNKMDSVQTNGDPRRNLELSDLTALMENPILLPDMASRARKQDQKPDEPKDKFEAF

Row | Compound | Activity (Mythimna separata [1]) [%] | Activity (Mythimna separata [3]) [%] | Activity (Mythimna separata [4]) [%] | Activity (Mythimna separata [5]) [%] | Activity (Plutella xylostella [6]) [%] | Activity (Mythimna separata [8]) [%] | Activity (Plutella xylostella [10]) [%] | Activity (Mythimna separata [11]) [%] | Activity (Culex pipiens pallens [12]) [%] | also measured
1 | Cc1cc(Cl)cc(C(=O)NC2CCCCC2)c1NC(=O)NC(=O)c1cc(C(F)(F)F)nn1-c1ncccc1Cl | 0 |  |  |  |  |  |  |  |  | 
2 | CCNC(=O)c1cc(Cl)cc(C)c1NC(=S)NC(=O)c1cc(C(F)(F)F)nn1-c1ncccc1Cl | 100 | 0 | 100 | 100 | 100 | 100 | 100 | 100 |  | Activity (Plutella xylostella [2]): 100%; Activity (Plutella xylostella [7]): 86%; Activity (Plutella xylostella [9]): 29%
3 | CNC(=O)c1cc(Cl)cc(C)c1NC(=S)NC(=O)c1cc(Br)nn1-c1ncccc1Cl | 100 | 50 | 100 | 100 |  | 100 |  | 100 | 60 | Activity (Culex pipiens pallens [13]): 20%
4 | O=C(NC(=O)c1cc(C(F)(F)F)nn1-c1ncccc1Cl)Nc1ccc(Cl)cc1C(=O)NC1CC1 | 30 |  |  |  |  |  |  |  |  | 
5 | Cc1cccc(C(=O)NCCC(C)C)c1NC(=S)NC(=O)c1cc(Br)nn1-c1ncccc1Cl | 100 |  | 30 |  |  |  |  |  | 20 | 
6 | Cc1cc(Cl)cc(C(=O)NC2CCCCC2)c1NC(=S)NC(=O)c1cc(C(F)(F)F)nn1-c1ncccc1Cl | 40 |  |  |  | 0 |  | 30 |  |  | 
7 | Cc1cc(Br)cc(C(=O)NC(C)C)c1NC(=S)NC(=O)c1cc(Br)nn1-c1ncccc1Cl | 100 | 0 | 100 | 100 |  | 100 |  | 100 | 90 | Activity (Culex pipiens pallens [14]): 30%; Activity (Culex pipiens pallens [13]): 70%
8 | CCCCNC(=O)c1cc(Cl)cc(C)c1NC(=O)NC(=O)c1cc(C(F)(F)F)nn1-c1ncccc1Cl | 40 |  |  |  |  |  |  |  |  | 
9 | Cc1cccc(C(=O)NC2CC2)c1NC(=O)NC(=O)c1cc(C(F)(F)F)nn1-c1ncccc1Cl | 100 |  | 80 |  |  |  |  |  |  | 
10 | Cc1cc(Br)cc(C(=O)NCc2ccccc2)c1NC(=S)NC(=O)c1cc(C(F)(F)F)nn1-c1ncccc1Cl | 100 |  | 100 | 0 | 100 | 100 | 100 | 100 |  | Activity (Plutella xylostella [2]): 100%; Activity (Plutella xylostella [7]): 100%; Activity (Plutella xylostella [9]): 57%; LC50 (Plutella xylostella [15]): 0.65 ng/mL (≈ 0.997 nM)
11 | CNC(=O)c1cc(Cl)cc(C)c1NC(=S)NC(=O)c1cc(C(F)(F)F)nn1-c1ncccc1Cl | 100 | 50 | 100 | 100 | 100 | 100 | 100 | 100 |  | Activity (Plutella xylostella [2]): 100%; Activity [16]: 112%; inhibition [17]: inactive; Activity (Plutella xylostella [7]): 71%; Activity (Plutella xylostella [9]): 43%; Activity [18]: Active
12 | Cc1cc(Br)cc(C(=O)NC2CC2)c1NC(=O)NC(=O)c1cc(C(F)(F)F)nn1-c1ncccc1Cl | 100 |  | 0 |  |  |  |  |  |  | 
13 | Cc1cc(Cl)cc(C(=O)NC(C)(C)C)c1NC(=S)NC(=O)c1cc(Br)nn1-c1ncccc1Cl | 100 | 40 | 100 | 100 |  | 100 |  | 100 | 100 | Activity (Culex pipiens pallens [14]): 30%; Activity (Culex pipiens pallens [13]): 90%
